Measured values gathered from unrelated publications.
Protocols differ between the studies behind these lines.
PSMB6/PSMB5/PSMB7: PSMB6/PSMB5/PSMB7 (Homo sapiens, UniProt P28072+P28074+Q99436)
NTRK3: NT-3 growth factor receptor (NTRK3, Homo sapiens, UniProt Q16288)

Compound | target | effect on | action | method | cells | tested at | inhibition
CCN(CC)CCNC(=O)c1c(C)[nH]c(/C=C2\C(=O)Nc3ccc(F)cc32)c1C | Dual specificity mitogen-activated protein kinase kinase 7 (MAP2K7, Homo sapiens, UniProt O14733) | enzyme activity | inhibitor | – | – | 0.3 µM | 11%
COC(=O)c1c(O)ccc(O)c1C(=O)c1c(O)cc2c(c1O)[C@@H]1C=C[C@]3(C2)C(=C(O)c2c(O)cc(C)cc2[C@@H]3OC(C)=O)C1=O | PSMB6/PSMB5/PSMB7 | enzyme activity in cells | inhibitor | – | MCF7 | 20 µg/mL | 55%
CC1=C(/C=C/C(C)=C/C=C/C(C)=C/C(=O)O)C(C)(C)CCC1 | Prothrombin (Rattus norvegicus, UniProt P18292) | enzyme activity | inhibitor | – | – | 200 µg/mL | 92%
CN1CCN(CC(=O)Nc2cccc(C(=O)Nc3ccc4[nH]ncc4c3)c2)CC1 | NTRK3 | enzyme activity | inhibitor | FRET | – | 1 µM | 23%
COc1ccc(C(N)=O)cc1NC(=O)c1cccc(-c2cnc3[nH]c(=O)n(C)c3c2)c1 | Poly [ADP-ribose] polymerase tankyrase-1 (TNKS, Homo sapiens, UniProt O95271) | enzyme activity | inhibitor | – | – | 0.1 µM | 0%
O=C(O)CC[C@@H](O)C(=O)O | Methylcytosine dioxygenase TET2 (Mus musculus, UniProt Q4JK59) | enzyme activity | inhibitor | – | – | 50 mM | 83%
COC(=O)c1c(O)ccc(O)c1C(=O)c1c(O)cc2c(c1O)[C@@H]1C=C[C@@]3(C2)[C@@H](OC(C)=O)c2cc(C)cc(O)c2C(=O)C3(O)C1=O (some centres unmarked) | PSMB6/PSMB5/PSMB7 | enzyme activity in cells | inhibitor | – | MCF7 | 20 µg/mL | 67%
CN(C)C1CCN(CC#Cc2nn(C3CCCC3)c3nc(NCc4ccccc4)ncc23)C1 (centres unmarked) | Cyclin-dependent kinase 9, with cyclin T1 (CDK9, Homo sapiens, UniProt P50750) | enzyme activity | inhibitor | FRET | – | 0.1 µM | 5%
CCN1CCN(Cc2ccc(NC(=O)c3ccc(C)c(Oc4ccnc5[nH]ccc45)c3)cc2C(F)(F)F)CC1 | Mitogen-activated protein kinase 3 (MAPK3, Homo sapiens, UniProt P27361) | target engagement in cells | inhibitor | chemoproteomics | A-375 | 0.5 µM | -44.6%
O=C(Nc1ccc(C(F)(F)F)cc1)Nc1cccc(C(=O)Nc2ccc3[nH]ncc3c2)c1 | NTRK3 | enzyme activity | inhibitor | FRET | – | 1 µM | 13.5%
OCc1cc(C(O)CNCCCCCCOCCCCc2ccccc2)ccc1O (centres unmarked) | C-X-C chemokine receptor type 4 (CXCR4, Homo sapiens, UniProt P61073) | calcium signal | antagonist | – | U87.CD4.CXCR4 | 20 µM | 15%
